# Data: ChEMBL document CHEMBL1122384, “Synthesis and evaluation of 24-(isopropyl[75Se]seleno)chol-5-en-3 beta-ol” (J Med Chem, 1983)
# Tests used:
# Format in all cases: functional
# [1] = Adrenal/Tissue ratio calculated from percent dose per gram of tissue determined after 1 day intravenous administration from ovaries
# Summary of the method: (§1)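 Female Fischer 344 rats (160–180 g), fed ad libitum. Steroid dissolved in EtOH, formulated in Tween 80–EtOH–saline, 5–10 μCi in 1 mL given into a lateral tail vein under light Et₂O anesthesia. Organs removed 1 day post-injection, rinsed, blotted, weighed and gamma counted, 3 rats per time point. Ratios taken from adrenal vs tissue % dose/g.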
# [2] = Adrenal/Tissue ratio calculated from percent dose per gram of tissue determined after 1 day intravenous administration from liver; summary of the method: as §1
# [3] = Adrenal/Tissue ratio calculated from percent dose per gram of tissue determined after 1 day intravenous administration from lung; summary of the method: as §1
# [4] = Adrenal/Tissue ratio calculated from percent dose per gram of tissue determined after 1 day intravenous administration from blood; summary of the method: as §1
# [5] = Adrenal/Tissue ratio calculated from percent dose per gram of tissue determined after 1 day intravenous administration from spleen; summary of the method: as §1
# [6] = Adrenal/Tissue ratio calculated from percent dose per gram of tissue determined after 1 day intravenous administration from kidney; summary of the method: as §1
Structure (SMILES),Ratio [1],Ratio [2],Ratio [3],Ratio [4],Ratio [5],Ratio [6]
C[Se]C[C@@H]1CC2C(CCC3(C)C(C(C)CCCC(C)C)CCC23)C2=C1CC(O)CC2 (stereo not given in full) [SCINTIDREN],3.2,42,28.9,105,27.1,52.5
CC(C)CCCC(C)C1CCC2C3CC(CI)C4=C(CCC(O)C4)C3CCC12C (stereo not given),3,52.2,,92.1,,107.8
